Screens (PubChem)
Diaphorase inh: diaphorase inhibitors and chemical oxidizers, primary screen, counter-screen for diaphorase-coupled primary assays, biochemical, uHTS, resorufin fluorescence | diaphorase resazurin-to-resorufin fluorescence, NADH, 16 min; bacterial (C. kluyveri) enzyme, not human | 190,000 compounds, 0.69% hits | inhibition, % at 20 µM;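 active = primary screen inhibition at 20 µM above a set limit, cut at about 50% in these data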;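 note: plate controls were DMSO with full reaction for no effect and wells lacking NADH for full effect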
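Test system: bacterial diaphorase enzyme (C. kluyveri); Quantity: 0.14 U/mL diaphorase, enzyme working solution; Times: reaction incubation of 16 min at room temperature; Measured by: fluorescence of resorufin formed from resazurin, Ex 544/Em 590 nm; Benchmarks: positive control minus NADH, DMSO neutral control.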
PfGluPho inh: PfG6PD enzyme inhibitors, primary screen, biochemical, fluorescence intensity, uHTS | PfGluPho enzyme, NADPH resazurin-diaphorase fluorescence | inhibition, % at 20 µM | 350,000 compounds, 0.78% hits;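 active = inhibition reaching at least a set limit at 20 µM in the primary screen, cut at about 59% in these data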;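 note: 0% = DMSO wells with substrate and 100% = DMSO wells lacking glucose-6-phosphate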
Lmaj promast: Leishmania major promastigote growth inhibition, primary screen; Leishmania major promastigotes, resazurin fluorescence viability; 200,000 compounds, 9% hits; inhibition, % at 10 µM; AID 1063, 2008;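 note: promastigotes grown with compound for 44 hours at 28 °C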
G6PDH CS: L. mesenteroides G6PDH inhibitors, counter-screen for G6PDH-coupled screening assays, biochemical, Leuconostoc mesenteroides enzyme; Purified L. mesenteroides G6PDH, diaphorase/resazurin coupled fluorescence, 45 min; glucose-6-phosphate dehydrogenase [Leuconostoc mesenteroides]; 200,000 compounds, 0.12% hits; inhibition, % at 5 µM
Diaphorase act: compounds boosting diaphorase resazurin reduction – biochemical, uHTS, resorufin fluorescence, counter-screen for diaphorase-coupled primary assays, primary screen | Diaphorase/resazurin coupled assay, 16 min; stronger effect = higher value; 1 = vehicle wells, 0 = NADH-free wells | activation factor at 20 µM | 190,000 compounds, 0.005% hits | AID 1229, 2008;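 active = diaphorase activity raised at least twofold by the compound at 20 µM; inactive = activation factor below 2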
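Measured by – red resorufin fluorescence at 544/590 nm excitation/emission · Test system – Clostridium kluyveri diaphorase, purified enzyme · Incubation – reaction time 16 min, room temperature · Buffer or medium – 50 mM HEPES pH 7.4 with 4.542 mM MgCl2, 0.005% Tween 20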
Redox H2O2 prof: compounds producing H2O2 with reducing agent – biochemical, NIH compound library profiling, artefact control for MLSCN library redox annotation, primary screen; AID 878, 2007; DTT-dependent redox cycling H2O2, phenol red/HRP absorbance; 100% = 100 µM peroxide control, 0% = buffer; activation, % at 10 µM; 200,000 compounds, 0.03% hits;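 active = activation of at least 50% relative to the plate's high and low controls in the primary single-dose screen; inactive = activation below 50%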;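 note: compound incubated with DTT at 0.8 mM final as the reducing agent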
PfG6PD confirm: PfG6PD inhibitors, hit retest, confirmation, biochemical, fluorescence intensity, single concentration | recombinant PfGluPho, NADPH-diaphorase-resazurin fluorescence | shares compounds with PfGluPho inh | inhibition, % at 20 µM | 2,400 compounds, 34% hits | AID 504753, 2011;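 active = inhibition of at least 50% at 20 µM in any single replicate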;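 note: 0% = DMSO with substrate and 100% = DMSO lacking glucose-6-phosphate substrate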
Diaph ctr 10uM: diaphorase inhibitors and chemical oxidizers, confirmation, counter-screen for P. falciparum G6PD inhibitor project, biochemical, fluorescence intensity, 10 µM NADPH; shares compounds with PfGluPho inh; diaphorase-coupled resazurin reduction, NADPH 10 uM; inhibition, % at 20 µM; 820 compounds, 39% hits; AID 504862, 2011;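 active = average inhibition reaching 50% or more with the compound at 20 µM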;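 note: resorufin red fluorescence formed as diaphorase reduces resazurin using NADPH; 0% = DMSO with enzyme and 100% = DMSO without enzyme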
Diaphorase 30uM: diaphorase inhibitors and chemical oxidizers, confirmation, counter-screen for P. falciparum G6PD inhibitor project, biochemical, fluorescence intensity, 30 µM NADPH; shares compounds with PfGluPho inh; Diaphorase/resazurin coupled assay, resorufin fluorescence; inhibition, % at 20 µM; 820 compounds, 29% hits;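 active = inhibition averaging 50% or more, tested at 20 µM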;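 note: 0% = DMSO with enzyme and 100% = DMSO wells lacking diaphorase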
* marks the source's active call; other numbers are inactive results; x = not tested or not shown. This excerpt belongs to a sample that is enriched for hits. Cut-off read from the data, not from the text of the source, unless noted: active = inhibition above about 50%; inactive = the rest.

SMILES | Diaphorase inh | PfGluPho inh | Lmaj promast | G6PDH CS | Diaphorase act | Redox H2O2 prof | PfG6PD confirm | others
COc1ccc([C@H]2C[C@H](O)[C@@H](n3cc(-c4ccc(F)cc4)nn3)CN2Cc2cccs2)cc1 | x | 27 | x | x | x | x | x
Cc1csc(=O)n1CC(=O)OCC(=O)Nc1ccc(Cl)cc1F | x | 2 | x | x | x | x | x
O=C(NC(=S)Nc1ccc(N2CCOCC2)cc1)c1ccc2c(c1)OCCO2 | 29 | 14 | 2 | -2 | 0.7 | 0 | x
O=C(Nc1sc2c(c1C(=O)O)CCCCC2)c1ccccc1 | 34 | 80* | -6 | 20 | 0.7 | 0 | 35
CN(Nc1cccc(Cl)c1)c1cccc(Cl)c1 | x | 11 | x | x | x | x | x
O=C(Nc1sc2c(c1C(=O)O)CCCC2)c1ccc(Cl)cc1 | x | 124* | x | x | x | x | 77* | Diaph ctr 10uM=73*;Diaphorase 30uM=72*
O=C1NC(=O)C(Cc2ccc(Cl)cc2)(c2ccccc2)N1 (stereo not given) | x | 68* | x | x | x | x | 38
Cc1ccc(Nc2cc(C)nc(-c3ccccc3)n2)cc1 | x | 65* | x | x | x | x | -4
COc1ccc2c(c1)c(C(=O)N/N=C/c1cccc(Br)c1)c(C)n2C | x | 115* | x | x | x | x | 87* | Diaph ctr 10uM=88*;Diaphorase 30uM=65*
CCOC(=O)c1c(CSc2ccccc2)n(C)c2cc(Br)c(OCC(O)CNC(CO)(CO)CO)cc12 (stereo not given) | 0 | 61* | -4 | -2 | 1 | 0 | 11
Cc1ccc(NNS(=O)(=O)c2ccc(C)cc2)cc1 | 20 | 99* | -8 | 9 | 0.8 | 2 | 54* | Diaph ctr 10uM=30;Diaphorase 30uM=-6
CN(C)S(=O)(=O)c1cccc(-c2nnc(SCC(=O)NCCCCCC(=O)O)n2-c2ccc(F)cc2)c1 | 6 | 18 | 1 | 11 | 0.9 | -1 | x
O=C(CCC(=O)Nc1ccccc1Cl)N/N=C/c1ccccc1 | -2 | 105* | -4 | 3 | 1 | 0 | 81* | Diaph ctr 10uM=69*;Diaphorase 30uM=48
Clc1nssc1=Nc1ccc(Br)cc1 | 21 | 79* | -10 | 0 | 0.8 | 0 | 29
COc1cc2c(cc1OC)C(Cc1ccccc1[N+](=O)[O-])=NCC2 | x | 45 | x | x | x | x | -25
O=C1Nc2cc(C(=O)NCCCN3CCCC3)ccc2S/C1=C/c1cccc(Cl)c1 | x | 61* | x | x | x | x | 79* | Diaph ctr 10uM=-23;Diaphorase 30uM=-25
CCNC(=S)N1CCN(CC)CC1 | 9 | -8 | -7 | 6 | 0.9 | -2 | x
O=C(O)CCNc1cc(N2CCN(C(=O)c3ccco3)CC2)c2noc3c2c1C(=O)c1ccccc1-3 | x | 80* | x | x | x | x | 24
Cc1ccc(N2CSC3=C(C#N)C(c4cccs4)CC(=O)N3C2)cc1 (stereo not given) | 46 | 70* | 2 | 22 | 0.5 | -1 | 32
COc1ccc(OC(C)C(=O)NC2CCCCCC2)cc1 (stereo not given) | x | -16 | x | x | x | x | x
COc1ccc(NS(=O)(=O)c2ccc(N3CCCC3)c(NC(=S)Nc3ccc(SC(F)F)cc3)c2)cc1 | 6 | 69* | 87* | -14 | 0.9 | 0 | 37
COc1ccc(C[C@@H]2OC3(C=CC(=O)C=C3)O[C@H]2Cc2ccc(OC)cc2)cc1 | x | 62* | x | x | x | x | 20
Cc1ccc(-c2nc(-c3cccnc3)sc2CC(=O)Nc2ccc3nc(C)sc3c2)cc1 | 14 | -3 | 33 | 6 | 0.9 | 0 | x
O=S(=O)(c1ccccc1)N1CCN(S(=O)(=O)c2ccccc2)c2ccccc21 | x | 112* | x | x | x | x | 45
